Source: PubChem
This is a sample that favours compounds with a hit; in the whole collection about 1.5% have one here.
Jurkat NFkB inh = inhibitors of the PMA/ionomycin-induced NF-kB reporter in Jurkat cells; PMA/ionomycin-induced NF-kB luciferase reporter, luminescence; inhibition, % at 4 µM; 330,000 compounds, 0.53% hits; in the data active = inhibition above about 50%
697 NFkB inh = inhibitors of the PMA/ionomycin-induced NF-kB reporter in 697 B cells. 697 B-cell NF-kB luciferase reporter, 16 h. inhibition, % at 4 µM. 330,000 compounds, 0.33% hits. AID 435022; in the data active = inhibition above about 35%
NR2E3 ag-1 = NR2E3 (human) agonism | Q9Y5X4 | GST-NR2E3/biotin-RetCOR TR-FRET, 1536-well | inhibition of corepressor binding, % at 4.78 µM | 320,000 compounds, 0.12% hits | AID 2300;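 active = percent inhibition above the cutoff of mean plus 3 SD of all tested compounds, set per screening campaign, cut at about 20% in these data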
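System: GST-tagged NR2E3 plus biotinylated RetCOR corepressor; Amount: 1.35 nM GST-tagged NR2E3 final; Dosing: single nominal compound dose of 4.8 µM; Schedule: 5 h incubation at 4 °C; Technique: TR-FRET with europium anti-GST and streptavidin-D2, 340 nm excitation; Controls: biotin wells as high control, 0.6% DMSO wells as low control.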
JMJD2C inh = inhibitors of human GASC-1 (JMJD2C) demethylase | Q9H3R0 | inhibition, % at 2.35 µM | GST-JMJD2C(1-420) H3K9me3 demethylation, DELFIA europium | AID 2099 | 330,000 compounds, 0.069% hits;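 active = more than half of a compound's replicate wells show inhibition beyond 50%, single wells judged on their own value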;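 note: signal counts dimethyl H3K9 product captured on neutravidin plate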
NR2E3 ag-2 = agonists of human NR2E3 nuclear receptor; Q9Y5X4; CHO-S Gal4-NCOR/VP16-NR2E3 two-hybrid, luciferase; inhibition of corepressor binding, % at 3.98 µM; 360,000 compounds, 0.35% hits; AID 602229;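 active = inhibition above the mean of all tested compounds plus 3 SD, cut at about 70% in these data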;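 note: higher means lower luciferase signal from less NR2E3 corepressor binding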
GalR3 antag = blocks the human galanin receptor 3 | O60755 | HEK293 GalR3-CNG cAMP membrane potential fluorescence; galR3 body fused to GalR1 C-terminus | inhibition, % at 3 µM | 360,000 compounds, 0.44% hits;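 active = inhibition above the screen-wide average plus 3 SD, cut at about 13% in these data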;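 note: forskolin and galanin both at EC90 stimulate the cells; cAMP rise reported by CNG channel membrane potential dye signal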
NR2E3 ag confirm = NR2E3 (human) agonism, confirmation. shares compounds with NR2E3 ag-1. cell-free NR2E3 corepressor release, TR-FRET, 5 h. activation (reported as inhibition), % at 3.98 µM. 360 compounds, 39% hits. AID 2379; in the data active = activation above about 20%
PPARg-NCOR2 ag = PPARg-NCOR2 interaction agonism, NR2E3 counter-screen; TR-FRET PPARg-NCOR2 coregulator interaction, biochemical; inhibition, % at 3.98 µM; shares compounds with NR2E3 ag-1; 360 compounds, 45% hits; AID 504787; in the data active = inhibition above about 20%
Numbers stand for hits; n = inactive; x = not tested or not shown.

SMILES | Jurkat NFkB inh | 697 NFkB inh | NR2E3 ag-1 | JMJD2C inh | NR2E3 ag-2 | GalR3 antag | NR2E3 ag confirm | PPARg-NCOR2 ag
COC(=O)c1cc(C)nc2c1C(=O)C(=O)C=C2N1CCOCC1 | n | n | 38.4 | n | n | n | 43.4 | 57.1
CC(=O)c1cccc(NC(=O)CSc2nc(=O)n(CCN3CCOCC3)c3c2CCCC3)c1 | n | n | n | n | n | n | x | x
O=C(CCCn1c(=S)[nH]c2cc3c(cc2c1=O)OCO3)NCc1cccc(Cl)c1 | n | n | 27.8 | n | n | n | n | 21.5
CC(C)(C)C(=O)CSc1nc2c(c(-c3cccs3)c1C#N)CCC2 | n | n | 21.1 | n | n | n | n | n
O=C(CN1C(=O)COc2ccccc21)N(Cc1cccnc1)Cc1ccccc1F | n | n | 30.7 | n | n | x | n | n
COc1cccc(/C=N/NC(=S)NC2CC3CC2C2C=CCC32)c1O (stereo not drawn) | n | n | n | n | n | n | x | x
CCCCNC(=O)C1(C)CCN1C(=O)c1ccc2ccccc2n1 (stereo not drawn) | x | x | x | x | n | n | x | x
Cc1cccc[n+]1C1C(c2ccccc2)C(C#N)=C(C(=C=[N-])C#N)NC1(O)C1CC1 (stereo not drawn) | n | n | 42.8 | n | n | x | n | 30.1
Cc1sc2nc(SCC(=O)NCc3ccco3)n(Cc3ccccc3)c(=O)c2c1C | n | n | 37.7 | n | n | n | n | n
CCOc1ccc2oc(C(=O)OCC(=O)NC3CCCC3)c(C)c2c1 | n | n | n | n | n | n | x | x
COc1ccccc1C(=O)Nc1nc2cc3c(cc2s1)OCO3 | n | n | n | n | n | n | x | x
O=C(NCc1ccco1)C(c1ccccc1)N(Cc1cccnc1)C(=O)Cn1nnc2ccccc21 (stereo not drawn) | n | n | n | n | n | n | x | x
CCOc1ccc(Br)cc1C(=O)Nc1ccc(C(=O)NCC(C)C)cc1 | n | n | 33.7 | n | n | n | 32.7 | 38.0
COC(=O)c1c(NC(=S)Nc2cc(OC)c(Cl)cc2OC)sc2c1CCCCC2 | n | n | 19.8 | n | n | n | n | n
CCOc1cc(N2CCOCC2)c(OCC)cc1NC(=O)CN1C(=O)NC2(CCCCC2)C1=O | n | n | n | n | n | n | x | x
COc1ccc(CCN2C(=O)COc3ccccc3C2C(=O)Nc2c(C)cccc2C)cc1OC (stereo not drawn) | x | x | x | x | n | n | x | x
COc1ccc(CCn2c(N3CCOCC3)nc3c2c(=O)[nH]c(=O)n3C)cc1 | n | n | n | n | n | n | x | x
Cc1cc(C)c(OCC(=O)Nc2ccc3c(c2)OCO3)cc1C | n | n | 29.4 | n | n | n | n | n
C/C(=N\OC(=O)NC(C)C)c1sc(-c2ccc(Cl)cc2)nc1C | n | n | n | n | n | n | x | x
O=C(O)CCC(=O)N1CCN(c2nc(-c3ccccc3Cl)c3cc(Br)ccc3n2)CC1 | n | n | 23.5 | n | n | n | n | n
O=C(CSc1nc(Cc2ccccc2)nc2ccccc12)Nc1ccc2c(c1)OCCO2 | n | n | 27.6 | n | n | n | n | n
CCNC(=S)Nc1nc2c(cc1C(=O)OCC)CCCC2 | n | n | 21.3 | n | n | n | 26.7 | 19.9
CC(C)Cn1c(CCNC(=O)c2ccco2)nc2ccccc21 | n | n | n | n | n | n | x | x
CCn1c(SCc2ccccc2Cl)nc2nc3c(cc2c1=O)CCCC3 | x | x | x | n | n | n | x | x
O=c1[nH]c(CN2CCN(c3ncccn3)CC2)nc2c(Br)cc(Br)cc12 | n | n | 26.8 | n | n | n | n | 24.6
SMILES | Jurkat NFkB inh | 697 NFkB inh | NR2E3 ag-1 | JMJD2C inh | NR2E3 ag-2 | GalR3 antag | NR2E3 ag confirm | PPARg-NCOR2 ag
CCCC1=NN2C(=N)/C(=C\c3ccc(SCc4ccco4)o3)C(=O)N=C2S1 | n | n | 20.2 | n | n | x | n | 61.0
O=C(NCCCN1CCCC1=O)c1cc2nc(-c3ccco3)cc(C(F)(F)F)n2n1 | n | n | 21.9 | n | n | n | n | n
CSc1nc(Sc2ccccc2Cl)c2ccccc2n1 | n | n | 26.5 | n | n | n | n | n
COC(=O)c1cc2n3ccccc3c(C)c(-c3ccccc3)c-2c1C(=O)OC | n | n | 59.4 | n | n | n | 63.5 | 62.9
O=C(CCCNS(=O)(=O)c1ccc(Cl)c(Cl)c1)NCCc1ccccn1 | n | n | n | n | n | n | x | x
CC1(C(=O)Nc2ccccc2)CCN1C(=O)CCc1ccc(Cl)cc1Cl (stereo not drawn) | x | x | x | x | n | n | x | x
CCCCC1=CC2=C(c3ccco3)C(=O)C(C)(OC(=O)c3ccc(OC)cc3)C(=O)C2=CN1Cc1ccc2c(c1)OCO2 (stereo not drawn) | n | n | 23.0 | n | n | x | n | n
CCNC(=S)N1CCC(C(=O)c2ccc3c(c2)OCCO3)CC1 | n | n | n | n | n | n | x | x
NS(=O)(=O)c1cc(C(=O)NC2CCSc3ccccc32)ccc1Cl (stereo not drawn) | n | n | 20.3 | n | n | n | n | n
Cc1ccc(NC(=O)CC(NCC2CCCO2)C(=O)O)cc1C (stereo not drawn) | n | n | n | n | n | n | x | x
COc1cccc(OC)c1C(=O)OCC(=O)NCCNC(=O)COC(=O)c1c(OC)cccc1OC | x | x | x | x | n | n | x | x
COC(=O)c1ccc(Oc2c(Cl)cccc2[N+](=O)[O-])cc1 | n | n | n | n | n | n | x | x
N#CC(=C=[N-])C1=C(C#N)C(c2ccccc2F)C([n+]2ccccc2)C(O)(C2CC2)N1 (stereo not drawn) | n | n | 28.7 | n | n | n | n | n
COC1=C(c2ccccc2)C(=O)c2ccccc2C1=O | n | n | n | n | n | n | x | x
CCOC(=O)/C(C#N)=C1/C=C(C)NC(c2ccccc2O)=N1 | n | n | 22.9 | n | n | n | n | n
Cc1cccc(C)c1NC(=O)COc1ccccc1C(=O)Nc1ccc(Br)cn1 | n | n | 43.6 | n | n | n | 41.6 | 48.8
N#CC1=C(N)SC(N)=C(C#N)C1c1ccoc1 | n | n | 36.1 | n | x | x | 23.1 | 27.3
Cc1ccc(C(=O)NCC(=O)N2CCN(c3ccccc3O)CC2)s1 | x | x | x | x | n | n | x | x
CN(C)c1ccc(/C=C/c2nc3ccccc3s2)cc1 | n | n | n | n | n | n | x | x
O=C(O)c1cc(-c2ccco2)nc2ccc(Br)cc12 | n | n | 34.1 | n | n | n | 26.1 | 29.5
O=C(Nc1ccccc1)c1cc(C2CCCN(C(=O)CCc3ccccc3)C2)on1 (stereo not drawn) | x | x | x | x | n | n | x | x
